The values that follow come from ChEMBL document CHEMBL4316598, “Synthesis, antiproliferative and apoptosis induction potential activities of novel bis(indolyl)hydrazide-hydrazone derivatives” (Bioorg Med Chem, 2019).

In one experiment the test system is FaDu. In words: Cytotoxicity against human FADU cells assessed as reduction in cell viability after 4 hrs by MTT assay. Type of experiment: functional, cell-based.
The subject of experiment [1] is MCF7. In words: Induction of apoptosis in human MCF7 cells assessed as early apoptotic cells at 1 uM after 8 hrs by annexin-V FITC/propidium iodide staining based flow cytometric analysis relative to control. Type of experiment: functional. The procedure, abridged:
(§1)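 Cells were grown in DMEM with 10% heat-inactivated FBS at 37 °C and 5% CO₂, then plated at 500,000 cells/well in 24-well plates. They were treated from a DMSO stock (DMSO ≤0.1%) for 8, 12 or 16 h. After a PBS wash, cells were resuspended in binding buffer (10 mM HEPES pH 7.4, 2.5 mM CaCl₂, 140 mM NaCl, 0.1% BSA), stained 40 min with FITC-annexin V, then with PI, and run on the flow cytometer immediately. Values are the mean of three independent experiments.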

The subject of experiment [2] is MCF7. The experiment in a line: Induction of apoptosis in human MCF7 cells assessed as late apoptotic cells at 1 uM after 8 hrs by annexin-V FITC/propidium iodide staining based flow cytometric analysis relative to control. Type of experiment: functional. In outline: as §1
The test system of experiment [3] is MCF7. The experiment in a line: Induction of apoptosis in human MCF7 cells assessed as viable cells at 1 uM after 8 hrs by annexin-V FITC/propidium iodide staining based flow cytometric analysis relative to control. Type of experiment: functional. The conditions noted are these: MCF7, 8 h, read-out: Activity. The procedure, abridged: as §1
Experiment [4] concerns MCF7. The experiment in a line: Induction of apoptosis in human MCF7 cells assessed as late apoptotic cells at 1 uM after 12 hrs by annexin-V FITC/propidium iodide staining based flow cytometric analysis relative to control. Type of experiment: functional. The procedure, abridged: as §1
Experiment [5] deals with MCF7. In words: Induction of apoptosis in human MCF7 cells assessed as viable cells at 1 uM after 12 hrs by annexin-V FITC/propidium iodide staining based flow cytometric analysis relative to control. Conditions: MCF7, 12 h, read-out: Activity. Type of experiment: functional. In outline: as §1
The subject of experiment [6] is HeLa. The experiment in a line: Induction of apoptosis in human HeLa cells assessed as early apoptotic cells at 1 uM after 12 hrs by annexin-V FITC/propidium iodide staining based flow cytometric analysis relative to control. Type of experiment: functional. In outline:
as §1

Experiment [7] deals with HeLa. In words: Induction of apoptosis in human HeLa cells assessed as late apoptotic cells at 1 uM after 16 hrs by annexin-V FITC/propidium iodide staining based flow cytometric analysis relative to control. Type of experiment: functional. In outline: as §1
Experiment [8] concerns MCF7. The experiment in a line: Induction of ROS generation in human MCF7 cells at 5 uM after 4 to 8 hrs in presence of NAC by DCFH-DA staining-based fluorescence spectrophotometric analysis. Type of experiment: functional, cell-based. In outline: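 DCFH-DA ROS: HeLa or MCF-7 cells at 2×10^6/well cultured 12 h, treated 4 or 8 h; t-BHP (10 μM) is the positive control. DCFH-DA 10 μM added for 10 min at 37 °C, cells washed twice with PBS. Fluorescence read at ex 485/em 520 nm. For the NAC arm, NAC (5 mM) is added to the medium before treatment.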

Experiment [9] has as its system HeLa. The experiment in a line: Induction of nitric oxide production in human HeLa cells at 5 uM measured over 8 hrs by Griess reaction based assay relative to control. Type of experiment: functional. In outline:
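Cells seeded at 2×10^6 cells/well for 12 h, then exposed to 1, 5 and 10 μM compound for 8 h at 37 °C. Culture supernatant mixed with Griess reagent (0.002% N-1-naphthyl-ethylenediamine dihydrochloride, 0.5% sulfanilic acid, 14% glacial acetic acid). Nitrite read by absorbance at 550 nm and compared with vehicle group.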

For experiment [10], the species on record is Homo sapiens. In words: Inhibition of PKA phosphorylation (unknown origin) after 5 to 60 mins by bioluminescence assay. The procedure, abridged: (§2)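 Kinase activity measured with compound at 1, 5, 10 and 50 μM, using a Kinase Reaction Rate Kit. Phosphorylation was followed by bioluminescent monitoring of ATP consumption, with light read at 5 min and 1 h. Staurosporine served as positive control. Data given as % kinase inhibition (% of control activity), from two separate experiments.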

The species named for experiment [11] is Homo sapiens. In words: Inhibition of PKA phosphorylation (unknown origin) at 50 uM after 5 to 60 mins by bioluminescence assay relative to control. The procedure, abridged:
as §2

Experiment [12] deals with MCF7. The experiment in a line: Induction of caspase-dependent apoptosis in human MCF7 cells assessed as activation of caspase-8 at 1 to 3 uM after 24 hrs by Western blot analysis. Type of experiment: functional, cell-based. The procedure, abridged:
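Cells were treated at 1, 3 and 5 µM for 24 h at 37 °C. Lysis was in ice-cold Triton X-100 buffer with protease and phosphatase inhibitors; nuclear proteins were extracted separately. Protein was quantified by BCA. Lysates were separated by electrophoresis, transferred to nitrocellulose and blocked in non-fat milk for 1 h. Primary antibody was applied overnight at 4 °C and secondary for 1 h at 28 °C. Detection was by enhanced chemiluminescence.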

In experiment [13] the test system is HeLa. The experiment in a line: Induction of ROS generation in human HeLa cells at 5 uM after 24 hrs by CM-H2DCFDA staining-based FACS analysis. Type of experiment: functional, cell-based. In outline: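 CM-H2DCFDA ROS: HeLa or MCF-7 cells at 2×10^6/well in 6-well plates treated with 5 μM (final) for 12 or 24 h at 37 °C. Cells harvested, washed with PBS, stained with CM-H2DCFDA in PBS 30 min at 37 °C, washed with ice-cold PBS. Read by FACScan with 488 nm argon laser.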

In experiment [14] the test system is HeLa. The experiment in a line: Induction of apoptosis in human HeLa cells assessed as up-regulation of acetylated p53 level at 5 uM after 24 hrs by sandwich ELISA. Type of experiment: functional, cell-based. The procedure, abridged:
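Cells were treated at 5 µM for 12, 24 and 48 h. Lysis was in ice-cold lysis buffer with 1 mM PMSF (5 min on ice), followed by three freeze-thaw cycles and a 10 min spin at 4 °C. Acetylated and total p53 were measured in the supernatant by kit sandwich ELISA, read at 450 nm. The control index is sample absorbance divided by that of untreated cells at the same time. Values are mean ± SD of triplicate experiments.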

Experiment [15] addresses T1, MAP kinase p38 (Homo sapiens) (UniProt O15264+Q15759+Q16539+P53778). In words: Activation of MAPK p38 phosphorylation in human MCF7 cells assessed as increase in ratio of phosphorylated p38 to total p38 level at 5 uM in presence of p38 kinase inhibitor […] by ELISA. Type of experiment: cell-based. The procedure, abridged:
(§3)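 Cell-based ELISA: HeLa or MCF-7 cells (20×10^3/well) grown overnight at 37 °C, 5% CO2, treated with 5 μM, then fixed and blocked. Probed with rabbit anti-total and anti-phospho P38, JNK or ERK1/2 (1:100), then HRP anti-rabbit IgG. Result is the phospho/total ratio; inhibitor arms use […], […] or SP600125. n=3.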

Experiment [16] has as its target T1, MAP kinase p38 (Homo sapiens). The experiment in a line: Activation of MAPK p38 phosphorylation in human HeLa cells assessed as increase in ratio of phosphorylated p38 to total p38 level at 5 uM in presence of p38 kinase inhibitor […] by ELISA. Type of experiment: cell-based. In outline: as §3
For experiment [17], the target named is c-Jun N-terminal kinase, JNK (Homo sapiens) (UniProt P45983+P53779+P45984). The experiment in a line: Activation of JNK phosphorylation in human HeLa cells assessed as increase in ratio of phosphorylated JNK to total JNK level at 5 uM in presence of JNK inhibitor SP600125 by ELISA. Type of experiment: cell-based. The procedure, abridged: as §3
Experiment [18] concerns MCF7. In words: Induction of ERK/MAPK signal transduction pathway in human MCF7 cells assessed as increase in p53 expression. Type of experiment: cell-based.
Experiment [19] relates to MCF7. In words: Induction of ERK/MAPK signal transduction pathway in human MCF7 cells assessed as increase in p21 level. Type of experiment: cell-based.

Structures are written as SMILES. Active and inactive are the calls of the source. The calls are words filed in the database; no cut-off is given here.

Consider `Cn1cc(/C=N\NC(=O)c2cn(C)c3ccc(Br)cc23)c2ccccc21`, for which the Activity entry with FaDu was “Dose-dependent effect”; in the experiment with MCF7 [1], 2.26%; in the experiment on MCF7 [2] it was 4.01%; in the experiment on MCF7 [4] it was 35.72%; in the experiment with HeLa [6], 33.51%; in the experiment on HeLa [7], 71.74%. Further, the Activity in the experiment on HeLa [9] stood at 42.4%. Besides, in the experiment with FaDu, the IC50 was found to be 9.64 µM. In addition, the viability at 1 µM is 93.4% in the experiment with MCF7 [3] and 40.5% in the experiment on MCF7 [5]. For the same compound, the result (with MCF7 [8]; with MCF7 [12]; in [15]; in experiment [16]; in experiment [17]) was inactive. Besides, the inhibition entry is “Dose-dependent effect” in the experiment listed under Homo sapiens [10] and 45% in the experiment filed under Homo sapiens [11]. Besides, the result in the experiment on HeLa [13], with HeLa [14], in the experiment with MCF7 [18] and in the experiment on MCF7 [19] was Active.
